Key:
[1] = system: PANC-1; test: Inhibition of cell migration in human PANC-1 cells incubated for 48 hrs by crystal violet staining based transwell assay; format: functional; settings: dose 2.5-10 µM
Outline: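 Cells at 1.5×10^5 cells/mL in serum-free medium containing drug were added to the upper Transwell chamber (200 μL), with medium containing 10% FBS below. After 48 h, non-migrated cells were swabbed off. Inserts were fixed in 4% paraformaldehyde for 15-20 min and stained with 0.5% crystal violet. Cells were counted in four random fields at 100×; n = 3.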

[2] = system: BXPC-3; test: Induction of apoptosis in human BXPC-3 cells assessed as viable cells at 8 uM incubated for 48 hrs by Annexin V-FITC/PI staining based flow cytometry (reference value: 91.5 %); format: functional; settings: read-out: Activity
[3] = Toxicity in BALB/c nude mouse xenografted with human BxPC-3 cells assessed as inflammatory infiltration in lung at 5 to 15 mg/kg, ip qd for 21 days by H and E staining based analysis; settings: in vivo, 504 h
[4] = system: PANC-1; test: Induction of apoptosis in human PANC-1 cells assessed as necrotic cells at 8 uM incubated for 48 hrs by Annexin V-FITC/PI staining based flow cytometry (reference value: 2.24 %); format: functional
[5] = system: BXPC-3; test: Induction of apoptosis in human BXPC-3 cells assessed as viable cells at 2.5 uM incubated for 48 hrs by Annexin V-FITC/PI staining based flow cytometry (reference value: 91.5 %); format: functional; settings: read-out: Activity
[6] = system: PANC-1; test: Induction of apoptosis in human PANC-1 cells assessed as viable cells at 10 uM incubated for 48 hrs by Annexin V-FITC/PI staining based flow cytometry (reference value: 93.2 %); format: functional; settings: read-out: Activity
[7] = system: BXPC-3; test: Induction of apoptosis in human BXPC-3 cells assessed as necrotic cells at 5 uM incubated for 48 hrs by Annexin V-FITC/PI staining based flow cytometry (reference value: 0.71 %); format: functional
[8] = system: BXPC-3; test: Inhibition of Hh signaling pathway in human BXPC-3 cells assessed as reduction in Gli1 mRNA level incubated for 48 hrs by qRT-PCR analysis; format: cell-based; settings: dose 2.5-10 µM
Outline: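 Total RNA was extracted by column kit after 48 h treatment and checked spectrophotometrically. Gli1 and Ptch1 transcripts were quantified by real-time RT-qPCR with GAPDH as internal control. Results are fold change relative to the untreated group; three separate experiments.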

[9] = system: BXPC-3; test: Induction of apoptosis in human BXPC-3 cells assessed as early apoptotic cells at 2.5 uM incubated for 48 hrs by Annexin V-FITC/PI staining based flow cytometry (reference value: 1.11 %); format: functional
[10] = system: PANC-1; test: Induction of cell cycle arrest in human PANC-1 cells assessed as accumulation at S phase at 5 uM incubated for 48 hrs by PI/RNase staining based flow cytometry (reference value: 7.58 %); format: functional
[11] = Toxicity in BALB/c nude mouse xenografted with human BxPC-3 cells assessed as necrosis in lung at 5 to 15 mg/kg, ip qd for 21 days by H and E staining based analysis; settings: in vivo, 504 h
[12] = system: PANC-1; test: Induction of apoptosis in human PANC-1 cells assessed as late apoptotic cells at 5 uM incubated for 48 hrs by Annexin V-FITC/PI staining based flow cytometry (reference value: 2.74 %); format: functional
[13] = system: PANC-1; test: Induction of cell cycle arrest in human PANC-1 cells assessed as accumulation at G1 phase at 5 uM incubated for 48 hrs by PI/RNase staining based flow cytometry (reference value: 82.0 %); format: functional

Compound: CN(C)Cc1ccc(NC(=O)c2ccc(Nc3nccc(-c4cccnc4)n3)cc2)cc1
- inhibition [1]: Dose-dependent-effect
- viability at 8 µM [2]: 82.5%
- Activity [3]: Non-toxic
- Activity [4]: 2.16%
- viability at 2.5 µM [5]: 88.5%
- viability at 10 µM [6]: 71%
- Activity [7]: 1.02%
- inhibition [8]: Dose-dependent-effect
- Activity [9]: 2.11%
- Activity [10]: 8.18%
- Activity [11]: Non-toxic
- Activity [12]: 7.03%
- Activity [13]: 84.2%
